Rows were chosen to be rich in hits. Some 3% of all compounds tested hit in one or more screens of this group.
T cruzi inh = inhibitors of intracellular T. cruzi growth, primary screen, luminescence, NIH3T3 host cells | inhibition, % (no concentration beside the values) | hit rate 1.4% among 300,000 | T. cruzi beta-gal in NIH3T3, 90 h | AID 1885, 2009;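 active means mean inhibition across valid replicates above about 55%, limit read from the data; inconclusive means mean below that limit but half or more replicates reach it; inactive means mean below it, under half of replicates reach it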;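 further: signal also drops with host cell toxicity which is not excluded here; 0% = plate median of DMSO wells and 100% = zero luminescence signal; higher percent means less beta-gal luminescence so fewer parasites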
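Incubation – ≥90 h infection period, 3 h prior cell attachment · System – NIH/3T3 fibroblasts plus reporter T. cruzi · Doses – compound pinned at 50 nL/well, DMSO · Read-out basis – percent inhibition of parasite-derived β-gal signal · Signal – luminescent β-galactosidase signal after 60 min lysis · Also added – 5000 T. cruzi trypomastigotes/well · Medium – Low-serum DMEM with 2% FBS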
V-ATPase pH = regulators of yeast V-ATPase proton pumping, primary screen, pHLuorin cytosolic pH fluorescence. hit rate 0.37% among 350,000. response, % at 10 µM. S. cerevisiae; in the data active means response mostly above about 7.3%, no sharp cut-off; inactive means mostly below about 5.4%; further: actives read high
CR mimetic SO = reduction of superoxide in aged yeast, primary screen, HTS. S. cerevisiae aged cells, superoxide DHE fluorescence; stronger effect = lower value. superoxide response (% of plate mean), % at 10 µM. hit rate 0.18% among 330,000;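 active means superoxide response under a set limit, about three screen SD below normal, cut at about 65% in these data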;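 further: yeast aged for seven days with compound at 30 °C before DHE staining; 100% = average MFI of all compound-treated wells on the plate with controls excluded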
AI-2 QS modul = Vibrio harveyi AI-2 quorum sensing modulators, primary screen, JMH597 strain, luminescence/OD600 ratio; Vibrio harveyi JMH597 AI-2 luminescence/OD600 ratio, 9 h; stronger effect = lower value; strain lacks LuxN and CqsS sensors; 0 = neutral-control median; hit rate 0.4% among 300,000; activity change, % at 7.5 µM; in the data active means activity change below about -75%, passing the limit was not always enough; inconclusive means no clear call, values can overlap the other calls;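 further: luminescence divided by OD600 gain over 9 h not by final OD600 alone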
NRP1-CendR mod = modulators of CendR peptide binding to NRP-1, primary screen, biochemical, fluorescence polarization, uHTS. FAM-RPARPAR peptide binding to NRP-1. inhibition, % at 25 µM. hit rate 0.85% among 360,000. AID 602438, 2012;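 active means inhibition or corrected inhibition above about 18%, plus a signal ratio from 0.5 to 1.5, limit read from the data, passing the limit was not always enough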
Target sequence (O14786 whole entry, looked up): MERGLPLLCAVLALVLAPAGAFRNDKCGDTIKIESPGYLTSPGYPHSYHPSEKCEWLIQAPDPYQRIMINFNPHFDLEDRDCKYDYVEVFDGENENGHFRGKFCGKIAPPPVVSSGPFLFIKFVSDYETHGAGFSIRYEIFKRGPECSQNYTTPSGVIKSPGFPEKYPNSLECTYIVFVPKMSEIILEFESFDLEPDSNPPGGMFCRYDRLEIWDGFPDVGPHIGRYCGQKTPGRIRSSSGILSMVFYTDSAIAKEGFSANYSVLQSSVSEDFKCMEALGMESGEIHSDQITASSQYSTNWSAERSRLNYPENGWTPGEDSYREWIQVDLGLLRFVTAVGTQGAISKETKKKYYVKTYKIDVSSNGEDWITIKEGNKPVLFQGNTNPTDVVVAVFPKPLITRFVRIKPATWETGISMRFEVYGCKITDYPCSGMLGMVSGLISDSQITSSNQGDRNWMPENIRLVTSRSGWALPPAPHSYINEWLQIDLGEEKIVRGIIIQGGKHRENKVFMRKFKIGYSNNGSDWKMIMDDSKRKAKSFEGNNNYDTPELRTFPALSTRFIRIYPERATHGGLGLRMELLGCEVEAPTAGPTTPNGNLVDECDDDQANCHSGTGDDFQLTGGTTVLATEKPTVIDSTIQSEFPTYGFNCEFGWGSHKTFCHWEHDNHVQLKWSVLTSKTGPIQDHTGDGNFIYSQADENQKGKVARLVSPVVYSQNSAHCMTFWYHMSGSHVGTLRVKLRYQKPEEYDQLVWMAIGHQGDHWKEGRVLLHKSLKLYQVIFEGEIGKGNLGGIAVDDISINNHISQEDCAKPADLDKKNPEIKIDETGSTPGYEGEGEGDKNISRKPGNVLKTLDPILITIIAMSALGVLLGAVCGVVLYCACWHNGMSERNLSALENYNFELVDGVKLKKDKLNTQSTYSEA
HIF act = HIF pathway transcriptional activators, primary screen, cell-based, U2OS HRE-luciferase, luminescence. hit rate 0.32% among 300,000. U2OS HRE-luciferase reporter; normalized: DMSO 0%, desferrioxamine 100%. activation, % at 7.5 µM (by protocol);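 active means mean activation of at least 10% of the iron chelator positive control signal, with at least half of replicates also reaching 10%; inconclusive means mean and replicate majority disagree about reaching 10%; inactive means mean and most replicates under 10%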
* = called active by the depositor; i = inactive; ? = inconclusive; nt = no result given.

SMILES | T cruzi inh | V-ATPase pH | CR mimetic SO | AI-2 QS modul | NRP1-CendR mod | HIF act
CCn1c(SCC(=O)NCCc2ccccc2)nnc1-c1cccs1 | -0.7 | -0.2 | 91.5 | 66.2 | 4.3 | -0.3
COc1ccc(CNc2nn3c(-c4cccc(C(=O)N(C)C)c4)cnc3s2)cc1 | nt | nt | nt | nt | 29.9* | nt
CCc1ccc2nc(N(CCCN(C)C)C(=O)c3ccc(S(=O)(=O)N4CCCC4)cc3)sc2c1 | 37.3 | -6.8 | 109.4 | 15.7 | -11.1 | -1.3
CCn1nc(C(=O)OCC(=O)NCCN2C(=O)CSC2=O)c2ccccc2c1=O | -5.2 | -6.2 | 105.0 | 25.2 | 38.2* | -16.9
Cc1ccccc1SCCNC(=O)CCc1ccccc1 | 5.4 | nt | 88.5 | 0.5 | nt | 2.4
Cc1nc2cc(NC(=O)COc3ccccc3C#N)ccc2n1-c1ccccc1 | 15.9 | -1.2 | 120.2 | 20.3 | -8.7 | 0.0
CCOc1ccc(N(CC(=O)NC(C)C)C(=O)CCC(=O)Nc2ccccn2)cc1 | -1.3 | -3.8 | 109.6 | 33.6 | 10.0 | -2.5
Cc1cccc(NC(=O)CSCC(=O)Nc2ccccc2C(=O)N2CCCCC2)c1 | nt | 3.2 | nt | nt | 2.6 | nt
Cc1cccc(C(=O)OCC(=O)NCc2ccc3c(c2)OCO3)c1C | nt | -5.0 | 124.6 | nt | 0.7 | nt
O=C(Cn1ccnc1)c1ccc(Cl)cc1 | 59.0* | -2.8 | 88.1 | 9.9 | 1.3 | 0.5
Cc1ccc(C(=O)O)cc1S(=O)(=O)N1CCOCC1 | -7.5 | -4.4 | 89.6 | 2.8 | 1.9 | 0.1
O=C(c1ccccc1)c1ccccc1C(=O)N1CCN(Cc2ccccc2F)CC1 | nt | 3.6 | nt | nt | -0.4 | nt
Cc1cc(C)c(S(=O)(=O)N2CC=C(c3ccccc3)CC2)c(C)c1 | 6.4 | -0.7 | 101.4 | 4.4 | -1.6 | -0.3
Cc1ccn(CCC(=O)N2CCc3ccccc32)n1 | -17.1 | -0.3 | 78.2 | 4.2 | 19.7* | 1.0
Cc1ccc(NC(=O)C2CCN(c3cnccn3)CC2)cc1C | 64.0* | -1.2 | 110.8 | 24.7 | -2.5 | 0.5
Fc1ccccc1-c1ccc(/C=N/Nc2nc3ccccc3[nH]2)o1 | 29.0 | -0.4 | 96.0 | 32.4 | -16.9 | 2.1
S=C(Nc1ccc(Cl)cc1)Nc1ccc2cn[nH]c2c1 | -3.5 | -2.0 | 116.1 | 12.4 | -3.8 | 10.4*
O=C(Nc1ccc(S(=O)(=O)Nc2nccs2)cc1)c1cccc(F)c1 | 6.8 | -4.3 | 116.6 | 15.6 | -22.0 | -0.3
O=c1cc(-c2ccccc2)[nH]c2ccc(F)cc12 | -2.8 | 0.0 | 99.8 | 17.0 | 22.7* | 0.4
N=c1c2c(n(Cc3ccc(Cl)cc3)c3c1CCC3)CCC2 | 79.4* | -3.2 | 91.4 | 31.2 | 8.1 | -0.3
NC(=O)c1ncn([C@@H]2O[C@H](CNCc3ccc(OCC(=O)Nc4nccs4)cc3)[C@@H](O)[C@H]2O)n1 | nt | 1.1 | nt | nt | -15.1 | nt
NC(=O)NN=C1C2CCCC1C(c1ccccc1)NC2c1ccccc1 (stereo unspecified) | 18.7 | -3.6 | 90.6 | 2.0 | 44.8* | -0.2
CCCC[C@@H]1CNC(=O)C(=O)N1CC1CCCCC1 | nt | nt | nt | nt | -10.4 | nt
O=C(CCCOc1ccc(Cl)cc1Cl)N/N=C/c1ccccc1O | -0.4 | -2.6 | 105.3 | -9.0 | -2.3 | 11.3*
CCc1nnc(NS(=O)(=O)c2ccc(Nc3ccc4nonc4c3[N+](=O)[O-])cc2)s1 | -7.7 | -0.2 | 129.2 | 39.9 | 8.1 | -0.1
SMILES | T cruzi inh | V-ATPase pH | CR mimetic SO | AI-2 QS modul | NRP1-CendR mod | HIF act
O=C(Nc1ccc(S(=O)(=O)N2CCOCC2)cc1)c1ccc([N+](=O)[O-])cc1Cl | 72.7* | -0.3 | 111.0 | 24.7 | 5.3 | 0.6
COc1ccc(C(=O)c2nccc3cc(OC)c(OC)cc23)cc1OC | nt | -2.7 | 205.6 | nt | 26.4* | nt
CCOc1cc(CNCCc2ccc(S(N)(=O)=O)cc2)cc(Cl)c1OCc1ccccc1 | 58.3* | -1.2 | 88.4 | 39.7 | -11.4 | -0.6
CSc1ccccc1C(=O)OCC(=O)NCCN1C(=O)CSC1=O | nt | -0.8 | 94.8 | nt | 14.6 | nt
O=C(NCc1cccc(C(F)(F)F)c1)C1CC(c2ccccc2F)=NO1 (stereo unspecified) | -3.8 | -3.0 | nt | 16.3 | 18.7 | 1.0
O=C(O)c1ccc(NC2=C/C(=N/S(=O)(=O)c3cccs3)c3ccccc3C2=O)cc1 | nt | -4.5 | nt | nt | 41.7* | nt
CCOC(=O)NC(c1ccccc1)C1CCCCC1=O (stereo unspecified) | 1.3 | -5.9 | 121.2 | 43.7 | -10.7 | 1.1
COc1ccc(/C(C)=N/N2C(=O)c3ccccc3NC2c2ccc(O)c(OC)c2)cc1 (stereo unspecified) | -12.0 | 4.1 | 89.4 | 6.9 | 3.3 | 2.4
CCCCCCCCn1c(N2CCN(c3cccc(Cl)c3)CC2)nc2c1c(=O)[nH]c(=O)n2C | 54.9* | -2.2 | 107.7 | 18.8 | 0.0 | -0.2
OC(COc1ccc2ccccc2c1Br)Cn1ccnc1 (stereo unspecified) | 63.4* | -1.7 | 99.5 | 42.1 | 9.3 | 0.8
Cn1c(-c2ccc(Cl)nc2)nc2ccccc21 | 4.6 | 1.8 | 91.7 | 2.3 | -11.9 | 1.5
COC(=O)N/N=C(C)/C=C/c1ccccc1 | 5.8 | 3.2 | 94.1 | 15.3 | -10.7 | 0.7
O=C(/C=C/c1ccco1)N/C(=C\c1ccccc1)C(=O)NCCc1nc2ccccc2[nH]1 | -7.7 | 3.5 | 102.5 | 14.2 | 40.5* | -0.2
Cc1ccc(CN2CCN(Cc3ccc(-n4cccn4)cc3C)CC2CCO)cc1 (stereo unspecified) | 61.9* | 3.1 | 88.7 | 14.6 | 2.9 | -0.1
Cc1cccc(N2CCN(S(=O)(=O)c3ccc4c(c3)C(C)(C)C(=O)N4C)CC2C)c1 (stereo unspecified) | 25.2 | 3.1 | 101.1 | 26.7 | 0.6 | 0.0
Nc1cc(S(=O)(=O)O)cc([N+](=O)[O-])c1O | -10.2 | -0.1 | 129.1 | 18.2 | 27.9* | -0.8
N#C/C(=C\C=C\c1ccccc1)C(=O)Nc1ccccc1 | 8.1 | 0.2 | 107.2 | 29.7 | -0.1 | -0.2
N#Cc1cc(N2CCOCC2)nc2ccccc12 | -2.2 | 4.3 | 119.4 | 14.1 | 6.0 | -0.2
Cc1onc(-c2ccccc2)c1C(=O)Nc1c(C)n(C)n(-c2ccccc2)c1=O | -4.2 | nt | 99.8 | i | 38.2* | 0.1
CC(C)(C)n1nc2c(c1NC(=O)c1ccc(Br)cc1)CS(=O)C2 (stereo unspecified) | -1.2 | 4.8 | 96.1 | 9.3 | 3.0 | -0.2

Screening data from PubChem.
